Like-named read-outs stand apart in the source and are kept apart here.
Key:
ROP18 = ROP18 (Toxoplasma gondii, UniProt Q2PAY2); experiment: biochemical
RAW 264.7 macrophages = experiment: MTS-based cell growth assay; conditions: Mus musculus, RAW264.7, 48 h, read-out: EC50 growth inhibition (MTS)
RAW264.7 macrophages [1] = experiment: LDH release cytotoxicity; format: cell-based, mouse; conditions: 4 h incubation, 20 μM
[2] = system: ROP18 function in T. gondii infected RAW macrophages (Irga6 recruitment to PVM); experiment: Irga6; format: cell-based, Toxoplasma gondii; conditions: 10 μM; for proportion of Irga6 positive vacuoles, visual scoring, Δrop18 parasites: Δrop18, IFN-γ-activated RAW macrophages; for amount of Irga6 recruitment, quantitative immunofluorescence, Δrop18 parasites: Δrop18, vs DMSO vehicle
Outline: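 RAW264.7 macrophages on coverslips (10^5/well) primed 24 h with 100 U/ml mouse IFNγ plus 1 ng/ml LPS. RH Δku80 tachyzoites (wild type or rop18-disrupted) at 10^5/ml pretreated 30 min at 37°C with 10 μM test compound or 0.1% DMSO, then invaded 30 min. Formaldehyde-fixed, Triton-permeabilized, stained for TgAldolase and Irga6 (mAb 10D7). Irga6-positive vacuoles scored visually; intensity quantified over parasite/PVM region.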

P. falciparum = conditions: 2 μM; cited from earlier work
[3] = system: HepG2 hepatocarcinoma cells; conditions: 10 μM (48 h stated for compound 10); cited from earlier work
RAW264.7 macrophages [4] = experiment: Phase contrast microscopy of host cell morphology; format: cell-based, mouse; conditions: 10 μM, in as little as 30 min; rounding up and vesiculation
P. falciparum 3D7 strain = conditions: 2 μM, 48 h; cited from earlier work
[5] = system: P. falciparum Dd2 strain (a multidrug resistant strain); conditions: 2 μM, 48 h; cited from earlier work
TBK1 = conditions: 1 μM; ref GSK PKIS profiling (Table S1); cited from earlier work
MELK = conditions: 1 μM; ref GSK PKIS profiling (Table S1); cited from earlier work
CDK3/cyclinE = conditions: 1 μM; ref GSK PKIS profiling (Table S1); cited from earlier work
CDK2 = conditions: 0.1 μM; ref GSK PKIS profiling (Figure S5); cited from earlier work
PDGFRα = conditions: 0.1 μM; ref GSK PKIS profiling (Figure S5); cited from earlier work
PDGFRβ = conditions: 0.1 μM; ref GSK PKIS profiling (Figure S5); cited from earlier work
[6] = IC50 μM FL-8, substrate peptide FL-8, same assay conditions as primary screen
[7] = IC50 μM FL-E, substrate peptide FL-E, same assay conditions as primary screen

Sequence of ROP18 (Q2PAY2 98-554): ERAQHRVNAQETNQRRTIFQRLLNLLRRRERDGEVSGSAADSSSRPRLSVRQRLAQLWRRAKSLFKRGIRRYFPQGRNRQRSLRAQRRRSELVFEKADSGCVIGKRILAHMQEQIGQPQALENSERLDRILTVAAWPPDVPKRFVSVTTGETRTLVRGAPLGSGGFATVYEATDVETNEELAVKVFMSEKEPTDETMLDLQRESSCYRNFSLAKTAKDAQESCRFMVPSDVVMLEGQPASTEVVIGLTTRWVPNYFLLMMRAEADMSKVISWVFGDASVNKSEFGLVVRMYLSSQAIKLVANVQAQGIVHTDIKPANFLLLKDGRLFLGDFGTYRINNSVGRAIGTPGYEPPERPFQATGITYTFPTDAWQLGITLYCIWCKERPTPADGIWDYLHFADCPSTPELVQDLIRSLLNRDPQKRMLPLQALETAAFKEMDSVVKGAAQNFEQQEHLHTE

Oc1nccc2nc(NC3CCNC3)nc(Nc3cc(Cl)cc(Cl)c3)c12 (stereo not shown) [Compound 6, 4-(3,5-dichloroanilino)-2-(pyrrolidin-3-ylamino)pyrido[4,3-d]pyrimidin-5-ol]
IC50 (ROP18; [6]): > 10 µM
IC50 (ROP18; [7]): 7.49 µM

NS(=O)(=O)c1ccc(N/C=C2\C(=O)Nc3ccc4ncsc4c32)cc1 [Compound 1, 4-[(7-hydroxy-6H-pyrrolo[2,3-g][1,3]benzothiazol-8-yl)methyleneamino]benzenesulfonamide]
IC50 (ROP18; [6]): 1.21 µM
IC50 (ROP18; [7]): 2.48 µM

CC(C)(CO)CNC(=O)c1ccc2c(c1)C(=NNc1ccc(S(N)(=O)=O)cc1)C(=O)N2 [Compound 3, 2-hydroxy-N-(3-hydroxy-2,2-dimethyl-propyl)-3-(4-sulfamoylphenyl)azo-1H-indole-5-carboxamide]
IC50 (ROP18; [6]): 0.65 µM
IC50 (ROP18; [7]): 0.19 µM

Cc1cccc(Nc2nc(NC3CCCCC3N)ncc2C(N)=O)c1 (stereo not shown) [Compound 13, 2-[(2-aminocyclohexyl)amino]-4-(3-methylanilino)pyrimidine-5-carboxamide]
IC50 (ROP18; [6]): > 10 µM
IC50 (ROP18; [7]): 6.66 µM

C[C@]12O[C@H](C[C@]1(O)CO)n1c3ccccc3c3c4c(c5c6ccccc6n2c5c31)CNC4=O [Compound 14, (5S,6S,8R)-6-hydroxy-6-(hydroxymethyl)-5-methyl-5,6,7,8,14,15-hexahydro-13H-16-oxa-4b,8a,14-triaza-5,8-methanodibenzo[b,h]cycloocta[jkl]cyclopenta[e]-as-indacen-13-one, reference compound]
IC50 (ROP18): 0.16 µM

COc1ccc(NC(=O)Nc2nc(SCC(=O)C(C)(C)C)ns2)cc1 [Compound 11, 1-[3-(3,3-dimethyl-2-oxo-butyl)sulfanyl-1,2,4-thiadiazol-5-yl]-3-(4-methoxyphenyl)urea]
IC50 (ROP18; [6]): > 10 µM
IC50 (ROP18; [7]): 6.44 µM

CS(=O)(=O)Cc1ccc(Nc2nccc(-c3c(-c4cccc(NC(=O)C5CCCCC5)c4)nn4ncccc34)n2)cc1 [Compound 9, <I>N</I>-[3-[3-[2-[4-(methylsulfonylmethyl)anilino]pyrimidin-4-yl]pyrazolo[1,5-b]pyridazin-2-yl]phenyl]cyclohexanecarboxamide]
IC50 (ROP18; [6]): > 10 µM
IC50 (ROP18; [7]): > 10 µM

NS(=O)(=O)c1ccc(NN=C2C(=O)Nc3ccc(C(=O)NCc4ccncc4)cc32)cc1 [Compound 4, 2-hydroxy-N-(4-pyridylmethyl)-3-(4-sulfamoylphenyl)azo-1H-indole-5-carboxamide]
IC50 (ROP18; [6]): > 10 µM
IC50 (ROP18; [7]): 2.66 µM

NS(=O)(=O)CCc1cccc(Nc2nccc(-c3c(-c4cccc(NC(=O)c5c(F)cccc5F)c4)nn4ccccc34)n2)c1 [Compound 8, 2,6-difluoro-<I>N</I>-[3-[3-[2-[3-(2-sulfamoylethyl)anilino]pyrimidin-4-yl]pyrazolo[1,5-a]pyridin-2-yl]phenyl]benzamide]
IC50 (ROP18; [6]): 0.63 µM
IC50 (ROP18; [7]): 0.94 µM

O=c1[nH]ccc2nc(NC3CCCNC3)nc(Nc3ccc(S(=O)(=O)N4CCOCC4)cc3)c12 (stereo not shown) [Compound 7, 4-(4-morpholinosulfonylanilino)-2-(3-piperidylamino)pyrido[4,3-d]pyrimidin-5-ol]
Ki (ROP18): 0.27 µM
IC50 (ROP18; [6]): 0.4 µM
IC50 (ROP18; [7]): 0.18 µM
EC50 (RAW 264.7 macrophages): 14.2 µM
increase in LDH release (RAW264.7 macrophages [1]): 12%
proportion of Irga6 positive vacuoles, visual scoring, wild type parasites ([2]; wild type (RH), IFN-γ-activated RAW macrophages, vs DMSO vehicle): did not result in a significant increase
amount of Irga6 recruitment, quantitative immunofluorescence, wild type parasites ([2]; wild type (RH), vs DMSO vehicle): no significant increase
proportion of Irga6 positive vacuoles, visual scoring, Δrop18 parasites ([2]; vs DMSO vehicle): caused a reduction
amount of Irga6 recruitment, quantitative immunofluorescence, Δrop18 parasites [2]: significantly lower
inhibition of P. falciparum growth (P. falciparum): > 95%
growth inhibition of HepG2 cells [3]: 13%

O=S1(=O)CCc2ccc(Nc3nc(NC4CCNC4)nc4ccnc(O)c34)cc21 (stereo not shown) [Compound 5, 4-[(1,1-dioxo-2,3-dihydrobenzothiophen-6-yl)amino]-2-(pyrrolidin-3-ylamino)pyrido[4,3-d]pyrimidin-5-ol]
IC50 (ROP18; [6]): > 10 µM
IC50 (ROP18; [7]): 4.02 µM

CS(=O)(=O)Cc1ccc(Nc2nccc(-c3c(-c4cccc(NC(=O)c5c(F)cccc5F)c4)nn4ccccc34)n2)cc1 [Compound 10, 2,6-difluoro-<I>N</I>-[3-[3-[2-[4-(methylsulfonylmethyl)anilino]pyrimidin-4-yl]pyrazolo[1,5-a]pyridin-2-yl]phenyl]benzamide]
IC50 (ROP18; [6]): 2.83 µM
IC50 (ROP18; [7]): 1 µM
EC50 (RAW 264.7 macrophages): 1.3 µM
morphological damage to the host cells (RAW264.7 macrophages [4]): rapid morphological damage
inhibition of 3D7 strain (P. falciparum 3D7 strain): 99%
inhibition of Dd2 strain [5]: 75%
growth inhibition of HepG2 cells [3]: 78%

CC(C)COC(=O)c1ccc2c(c1)/C(=C/Nc1ccc(S(N)(=O)=O)cc1)C(=O)N2 [Compound 2, isobutyl 2-hydroxy-3-[(4-sulfamoylphenyl)iminomethyl]-1H-indole-5-carboxylate]
Ki (ROP18): 0.13 µM
IC50 (ROP18; [6]): 0.51 µM
IC50 (ROP18; [7]): 0.29 µM
EC50 (RAW 264.7 macrophages): 7.4 µM
proportion of Irga6 positive vacuoles, visual scoring, Δrop18 parasites ([2]; vs DMSO vehicle): did not lead to a significant increase or decrease
amount of Irga6 recruitment, quantitative immunofluorescence, Δrop18 parasites [2]: did not lead to a significant increase or decrease
inhibition of TBK1 (TBK1): > 90%
inhibition of MELK (MELK): > 90%
inhibition of CDK3/cyclinE (CDK3/cyclinE): > 90%
inhibition of CDK2 (CDK2): > 50%
inhibition of PDGFRα (PDGFRα): > 50%
inhibition of PDGFRβ (PDGFRβ): > 50%

Reference: paper PMC4930114 (ACS infectious diseases, 2015)
